# Measured values reported in ChEMBL document CHEMBL2203165, “Glycolysis inhibitor screening identifies the bis-geranylacylphloroglucinol protonophore moronone from Moronobea coccinea” (2012).
# Activity calls are given as the source filed them. No cut-off for these calls is given here.
# Columns and labels:
# [1] = tested on: MDA-MB-231; assay: Effect on lactate production in human MDA-MB-231 cells at […] measured per ug of cellular protein after 48 hrs by enzyme based assay (reference value: 40.5 +/- 6 nmol/ug of cellular protein); format: functional
# [2] = tested on: MDA-MB-231; assay: Effect on lactate production in human MDA-MB-231 cells at […] measured per ug of cellular protein after 24 hrs by enzyme based assay (reference value: 23.6 +/- 2 nmol/ug of cellular protein); format: functional
# [3] = tested on: MDA-MB-231; assay: Increase in cellular glucose consumption in human MDA-MB-231 cells at […] measured per ug of cellular protein after 48 hrs by enzyme based assay (reference value: 43 +/- 8.4 nmol/ug of cellular protein); format: functional
# [4] = tested on: MDA-MB-231; assay: Increase in cellular glucose consumption in human MDA-MB-231 cells at […] measured per ug of cellular protein after 24 hrs by enzyme based assay (reference value: 17.2 +/- 2 nmol/ug of cellular protein); format: functional
# [5] = tested on: MDA-MB-231; assay: Inhibition of cell viability of human MDA-MB-231 cells at 3 mM after 48 hrs by sulforhodamine B method in presence of 1 uM F1F0-ATPase inhibitor oligomycin; format: functional, cell-based
# [6] = tested on: MDA-MB-231; assay: Inhibition of cell viability of human MDA-MB-231 cells at 3 mM after 48 hrs by sulforhodamine B method in presence of 1 uM mitochondrial ETC complex III inhibitor antimycin A; format: functional, cell-based
# [7] = tested on: MDA-MB-231; assay: Inhibition of cell viability of human MDA-MB-231 cells at 30 mM after 48 hrs by sulforhodamine B method; format: functional, cell-based
# Outline: (§1)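 MDA-MB-231 cells are plated at 3×10^4 per well in RPMI 1640 with 10% FBS. After 24 h, compound diluted in serum-free medium is added, with DMSO below 0.5%. Cells are incubated 48 h at 37 °C and viability is read by sulforhodamine B as % inhibition of untreated control. Concentration-response runs are in half-log steps.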
# [8] = tested on: MDA-MB-231; assay: Inhibition of cell viability of human MDA-MB-231 cells at 3 mM after 48 hrs by sulforhodamine B method; format: functional; conditions: MDA-MB-231, 48 h; outline: as §1
# [9] = tested on: MDA-MB-231; assay: Inhibition of cell viability of human MDA-MB-231 cells at 10 mM after 48 hrs by sulforhodamine B method; format: functional, cell-based; outline: as §1
# [10] = tested on: MDA-MB-231; assay: Inhibition of cell viability of human MDA-MB-231 cells at 1 mM after 48 hrs by sulforhodamine B method; format: functional; conditions: MDA-MB-231, 48 h; outline: as §1
# [11] = tested on: MDA-MB-231; assay: Effect on lactate production in human MDA-MB-231 cells at 0.1 uM measured per ug of cellular protein after 48 hrs by enzyme based assay (reference value: 40.5 +/- 6 nmol/ug of cellular protein); format: functional
# [12] = tested on: MDA-MB-231; assay: Effect on lactate production in human MDA-MB-231 cells at 0.1 uM measured per ug of cellular protein after 24 hrs by enzyme based assay (reference value: 23.6 +/- 2 nmol/ug of cellular protein); format: functional
# [13] = tested on: MDA-MB-231; assay: Increase in cellular glucose consumption in human MDA-MB-231 cells at 0.1 uM measured per ug of cellular protein after 48 hrs by enzyme based assay (reference value: 43 +/- 8.4 nmol/ug of cellular protein); format: functional
# [14] = tested on: MDA-MB-231; assay: Increase in cellular glucose consumption in human MDA-MB-231 cells at 0.1 uM measured per ug of cellular protein after 24 hrs by enzyme based assay (reference value: 17.2 +/- 2 nmol/ug of cellular protein); format: functional
# [15] = tested on: MDA-MB-231; assay: Inhibition of cell viability of human MDA-MB-231 cells at 0.1 uM after 48 hrs by sulforhodamine B method; format: functional; conditions: MDA-MB-231, 48 h; outline: as §1
# [16] = tested on: T47D; assay: Decrease in mitochondrial membrane potential in human T47D cells assessed as decline in respiration rate at 3 uM after 48 hrs; format: functional, cell-based
# Outline: (§2)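 Oxygen consumption of intact MDA-MB-231 or T47D cells measured with a Clark-type electrode, no FBS present; compound tested at 0.1, 0.3, 1 and 3 μM; rate normalized to untreated control. Average + standard deviation from three independent experiments (n = 3).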
# [17] = tested on: T47D; assay: Decrease in mitochondrial membrane potential in human T47D cells assessed as decline in respiration rate at 1 uM after 48 hrs; format: functional, cell-based; outline: as §2
# [18] = tested on: MDA-MB-231; assay: Decrease in mitochondrial membrane potential in human MDA-MB-231 cells assessed as decline in respiration rate at 1 uM after 48 hrs; format: functional, cell-based; outline: as §2
# [19] = tested on: MDA-MB-231; assay: Stimulation of oligomycin-induced state 4 respiration in human MDA-MB-231 cells at 1 uM; format: functional, cell-based
# Outline: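 Oligomycin (1 μM) added to MDA-MB-231 cells in a Clark-type electrode chamber to initiate state 4 respiration. Compound (1 μM) then added and oxygen consumption followed. Rate normalized to untreated control.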
# [20] = tested on: MDA-MB-231; assay: Increase in cellular respiration in human MDA-MB-231 cells assessed as increase in oxygen consumption at 0.1 to 1 uM after 48 hrs; format: functional, cell-based; outline: as §2
# [21] = tested on: MDA-MB-231; assay: Decrease in mitochondrial membrane potential in human MDA-MB-231 cells assessed as decline in respiration rate at 3 uM after 48 hrs; format: functional, cell-based; outline: as §2
# [22] = tested on: MDA-MB-231; assay: Effect on lactate production in human MDA-MB-231 cells at 10 uM measured per ug of cellular protein after 48 hrs by enzyme based assay (reference value: 40.5 +/- 6 nmol/ug of cellular protein); format: functional
# [23] = tested on: MDA-MB-231; assay: Effect on lactate production in human MDA-MB-231 cells at 3 uM measured per ug of cellular protein after 48 hrs by enzyme based assay (reference value: 40.5 +/- 6 nmol/ug of cellular protein); format: functional
# [24] = tested on: MDA-MB-231; assay: Effect on lactate production in human MDA-MB-231 cells at 1 uM measured per ug of cellular protein after 48 hrs by enzyme based assay (reference value: 40.5 +/- 6 nmol/ug of cellular protein); format: functional
# [25] = tested on: MDA-MB-231; assay: Effect on lactate production in human MDA-MB-231 cells at 10 uM measured per ug of cellular protein after 24 hrs by enzyme based assay (reference value: 23.6 +/- 2 nmol/ug of cellular protein); format: functional
# [26] = tested on: MDA-MB-231; assay: Effect on lactate production in human MDA-MB-231 cells at 3 uM measured per ug of cellular protein after 24 hrs by enzyme based assay (reference value: 23.6 +/- 2 nmol/ug of cellular protein); format: functional
# [27] = tested on: MDA-MB-231; assay: Effect on lactate production in human MDA-MB-231 cells at 1 uM measured per ug of cellular protein after 24 hrs by enzyme based assay (reference value: 23.6 +/- 2 nmol/ug of cellular protein); format: functional
# [28] = tested on: MDA-MB-231; assay: Increase in cellular glucose consumption in human MDA-MB-231 cells at 10 uM measured per ug of cellular protein after 48 hrs by enzyme based assay (reference value: 43 +/- 8.4 nmol/ug of cellular protein); format: functional
# [29] = tested on: MDA-MB-231; assay: Increase in cellular glucose consumption in human MDA-MB-231 cells at 3 uM measured per ug of cellular protein after 48 hrs by enzyme based assay (reference value: 43 +/- 8.4 nmol/ug of cellular protein); format: functional
# [30] = tested on: MDA-MB-231; assay: Increase in cellular glucose consumption in human MDA-MB-231 cells at 1 uM measured per ug of cellular protein after 48 hrs by enzyme based assay (reference value: 43 +/- 8.4 nmol/ug of cellular protein); format: functional
# [31] = tested on: MDA-MB-231; assay: Increase in cellular glucose consumption in human MDA-MB-231 cells at 10 uM measured per ug of cellular protein after 24 hrs by enzyme based assay (reference value: 17.2 +/- 2 nmol/ug of cellular protein); format: functional
# [32] = tested on: MDA-MB-231; assay: Increase in cellular glucose consumption in human MDA-MB-231 cells at 3 uM measured per ug of cellular protein after 24 hrs by enzyme based assay (reference value: 17.2 +/- 2 nmol/ug of cellular protein); format: functional
# [33] = tested on: MDA-MB-231; assay: Increase in cellular glucose consumption in human MDA-MB-231 cells at 1 uM measured per ug of cellular protein after 24 hrs by enzyme based assay (reference value: 17.2 +/- 2 nmol/ug of cellular protein); format: functional
# [34] = tested on: MDA-MB-231; assay: Cytotoxicity against human MDA-MB-231 cells assessed as inhibition of cell proliferation/viability at 30 uM in presence of 0.1 uM rotenone mitochondrial electron transport inhibitor; format: functional
# Outline: (§3)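 MDA-MB-231 cells in RPMI 1640 with 10% FBS, plated 3×10^4/well; after 24 h, compound diluted in serum-free medium added with or without rotenone (0.1 μM final), DMSO <0.5%. 48 h at 37 °C; viability by sulforhodamine B; % inhibition of untreated control; two independent experiments each in triplicate (n = 6).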
# [35] = tested on: MDA-MB-231; assay: Cytotoxicity against human MDA-MB-231 cells assessed as inhibition of cell proliferation/viability at 0.1 to 10 uM in presence of 0.1 uM rotenone mitochondrial electron transport inhibitor; format: functional, cell-based; outline: as §3
# [36] = tested on: T47D; assay: Increase in cellular respiration in human T47D cells assessed as increase in oxygen consumption at 0.1 to 1 uM after 48 hrs; format: functional, cell-based; outline: as §2
smiles,measurement,setting,value
OC[C@H]1O[C@@H](O)C[C@@H](O)[C@@H]1O,Activity,[1],52.8 nmol
same,Activity,[2],26.3 nmol
same,Activity,[3],50.2 nmol
same,Activity,[4],22.5 nmol
same,inhibition,[5],Active
same,inhibition,[6],Active
same,inhibition,[7],Active
same,inhibition at 3000 µM,[8],8%
same,inhibition,[9],Active
same,inhibition at 1000 µM,[10],4%
C=C(C)[C@H]1Cc2c(ccc3c2O[C@@H]2COc4cc(OC)c(OC)cc4[C@@H]2C3=O)O1 [ROTENONE],Activity,[11],190.4 nmol
same,Activity,[12],75.7 nmol
same,Activity,[13],177.6 nmol
same,Activity,[14],37.5 nmol
same,inhibition at 0.1 µM,[15],7%
CC(C)=CCC/C(C)=C/CC1(C/C=C(\C)CCC=C(C)C)C(O)=CC(=O)C(C(=O)c2ccccc2)=C1O (stereo unspecified) [MORONONE],Activity,[16],Active
same,Activity,[17],Active
same,Activity,[18],Active
same,Activity,[19],Active
same,Activity,[20],Active
same,Activity,[21],Active
same,Activity,[22],168.5 nmol
same,Activity,[23],67.3 nmol
same,Activity,[24],49.3 nmol
same,Activity,[25],59.5 nmol
same,Activity,[26],25.4 nmol
same,Activity,[27],21.9 nmol
same,Activity,[28],168.4 nmol
same,Activity,[29],73.4 nmol
same,Activity,[30],44.7 nmol
same,Activity,[31],45.8 nmol
same,Activity,[32],25.9 nmol
same,Activity,[33],26.7 nmol
same,inhibition (INH),[34],68%
same,Activity,[35],Active
same,Activity,[36],Active
